In ChEMBL document CHEMBL3124940, “Design, synthesis and biological evaluation of D-ring opened galantamine analogs as multifunctional anti-Alzheimer agents” (Eur J Med Chem, 2014) one finds inhibition, IC50 and Ratio IC50 data, which are given here for three compounds.

Assay [1] addresses Amyloid-beta precursor protein (Homo sapiens) (UniProt P05067). The experiment in a line: Inhibition of amyloid beta (1 to 42) aggregation (unknown origin) after 1 hr by thioflavin T fluorescence assay. In a few lines: (§1)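 Aβ42 stock (200 µM in DMSO) centrifuged 12,000 rpm for 10 min; supernatant used. Compound (2 µL of 0.2–4.0 mM DMSO stock) and 2 µL Aβ42 stock added to 76 µL PBS pH 7.4, incubated 1 h at room temperature. 80 µL of 5 µM ThT in 50 mM glycine-NaOH pH 8.5 then added; fluorescence read at excitation 430 nm, emission 488 nm.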

Assay [2] has the same target. The experiment in a line: Inhibition of amyloid beta (1 to 42) aggregation (unknown origin) at 5 uM after 1 hr by thioflavin T fluorescence assay. In a few lines: as §1
The target in assay [3] is Cholinesterase (Equus caballus, UniProt P81908). The assay is described as follows: Inhibition of equine serum BChE using butyrylthiocholine iodide as substrate preincubated for 5 mins followed by substrate addition measured after 5 mins by Ellman's method. The gist of the method:
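Ellman's method with equine serum BChE and butyrylthiocholine iodide; DTNB read-out at 412 nm, 25 °C. Phosphate buffer pH 8.0. At least five concentrations (normally 10^-4 to 10^-9 M), each in triplicate, to build the inhibition curve. Data are means of at least three determinations.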
(In general: Ellman's reagent forms a yellow product with free thiols.)

Assay [4] can be described thus: Selectivity ratio of IC50 for electric eel AChE to IC50 for equine serum BChE. The gist of the method:
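AChE is electric eel Type VI-S with acetylthiocholine; BChE is equine serum with butyrylthiocholine. At least five concentrations, each in triplicate. Ratio = IC50(AChE)/IC50(BChE).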

Assay [5] has as its target Acetylcholinesterase (Electrophorus electricus, UniProt O42275). The experiment in a line: Inhibition of electric eel AChE using acetylthiocholine iodide as substrate preincubated for 5 mins followed by substrate addition measured after 5 mins by Ellman's method.

The source made the active and inactive calls. The calls are words filed in the database; no cut-off is given here. A value given as a limit tells only on which side of the number the result lay.

Amyloid-beta precursor protein (Homo sapiens), sequence (P05067 whole entry): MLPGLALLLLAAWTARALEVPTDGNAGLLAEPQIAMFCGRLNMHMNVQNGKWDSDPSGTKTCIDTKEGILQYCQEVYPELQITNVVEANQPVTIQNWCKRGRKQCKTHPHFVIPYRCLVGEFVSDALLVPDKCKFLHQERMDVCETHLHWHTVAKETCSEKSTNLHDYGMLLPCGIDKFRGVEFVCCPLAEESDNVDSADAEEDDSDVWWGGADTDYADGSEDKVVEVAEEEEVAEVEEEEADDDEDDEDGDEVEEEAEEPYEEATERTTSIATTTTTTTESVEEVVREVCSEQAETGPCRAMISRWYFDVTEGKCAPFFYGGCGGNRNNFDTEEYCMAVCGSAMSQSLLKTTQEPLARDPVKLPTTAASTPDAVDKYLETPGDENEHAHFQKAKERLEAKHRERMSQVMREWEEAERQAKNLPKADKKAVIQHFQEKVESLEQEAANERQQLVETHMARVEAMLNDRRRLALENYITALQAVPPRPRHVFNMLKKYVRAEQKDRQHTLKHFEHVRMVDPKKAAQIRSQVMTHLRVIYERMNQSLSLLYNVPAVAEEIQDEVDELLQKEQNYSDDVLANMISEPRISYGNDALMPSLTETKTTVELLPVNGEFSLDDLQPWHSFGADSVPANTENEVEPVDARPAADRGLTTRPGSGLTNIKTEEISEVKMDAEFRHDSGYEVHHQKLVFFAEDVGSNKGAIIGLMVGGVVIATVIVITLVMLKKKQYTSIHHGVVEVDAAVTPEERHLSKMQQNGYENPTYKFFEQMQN
Acetylcholinesterase, sequence (O42275 whole entry): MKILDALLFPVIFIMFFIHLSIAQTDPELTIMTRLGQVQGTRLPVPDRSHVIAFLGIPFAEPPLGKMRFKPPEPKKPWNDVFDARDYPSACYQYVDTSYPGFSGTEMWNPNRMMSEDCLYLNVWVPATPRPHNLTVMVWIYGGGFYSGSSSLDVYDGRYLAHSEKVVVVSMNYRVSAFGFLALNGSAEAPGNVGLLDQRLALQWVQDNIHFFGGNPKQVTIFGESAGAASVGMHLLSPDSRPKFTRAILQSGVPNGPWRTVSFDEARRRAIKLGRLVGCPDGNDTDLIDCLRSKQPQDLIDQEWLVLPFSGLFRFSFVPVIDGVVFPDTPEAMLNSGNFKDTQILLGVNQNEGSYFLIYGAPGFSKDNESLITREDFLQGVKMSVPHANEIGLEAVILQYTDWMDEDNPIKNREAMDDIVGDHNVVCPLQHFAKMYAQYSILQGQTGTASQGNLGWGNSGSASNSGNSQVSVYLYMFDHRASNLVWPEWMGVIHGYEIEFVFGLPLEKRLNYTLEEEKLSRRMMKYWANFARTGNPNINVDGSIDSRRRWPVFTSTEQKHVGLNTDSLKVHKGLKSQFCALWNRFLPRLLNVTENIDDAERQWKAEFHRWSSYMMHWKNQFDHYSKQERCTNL
Cholinesterase, sequence (P81908 whole entry): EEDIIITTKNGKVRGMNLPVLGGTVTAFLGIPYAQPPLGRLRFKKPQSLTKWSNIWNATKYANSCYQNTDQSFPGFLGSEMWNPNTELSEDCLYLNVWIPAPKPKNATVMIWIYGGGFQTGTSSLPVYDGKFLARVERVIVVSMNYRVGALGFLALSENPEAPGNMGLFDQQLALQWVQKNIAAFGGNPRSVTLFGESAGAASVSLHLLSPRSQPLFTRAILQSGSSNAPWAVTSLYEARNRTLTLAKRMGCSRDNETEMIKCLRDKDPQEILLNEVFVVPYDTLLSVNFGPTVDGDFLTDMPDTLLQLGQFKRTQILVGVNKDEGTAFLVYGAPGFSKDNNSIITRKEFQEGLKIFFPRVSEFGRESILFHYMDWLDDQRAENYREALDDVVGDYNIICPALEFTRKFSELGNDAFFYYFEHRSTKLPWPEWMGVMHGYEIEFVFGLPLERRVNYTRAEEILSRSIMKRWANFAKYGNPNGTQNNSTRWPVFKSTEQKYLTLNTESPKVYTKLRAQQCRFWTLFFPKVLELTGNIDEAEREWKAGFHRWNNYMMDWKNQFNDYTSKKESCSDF

Take `COc1cc(/C=C/C(=O)CC(=O)/C=C/c2ccc(O)c(OC)c2)ccc1O`: in assay [1], the inhibition result is “Dose-dependent effect”. Besides, in assay [2], the inhibition result is “inactive”.
By IC50 is commonly meant the point on the concentration scale where inhibition reaches its midpoint. High values mean weaker potency in that assay, low ones greater potency in that assay. For the compound `CC(C)NCc1cccc2oc3cc(O)ccc3c12`, the IC50 in assay [3] was determined as 18.4 µM; in assay [5], 22.6 µM. The Ratio IC50 in assay [4] was determined as 1.23.
In the case of `CCN(C)Cc1cccc2oc3cc(OC)ccc3c12`, the IC50 in assay [5] is more than 50 µM.
